Reference: ChEMBL document CHEMBL5038587, “Synthesis of Methoxy-, Methylenedioxy-, Hydroxy-, and Halo-Substituted Benzophenanthridinone Derivatives as DNA Topoisomerase IB (TOP1) and Tyrosyl-DNA Phosphodiesterase 1 (TDP1) Inhibitors and Their Biological Activity for Drug-Resistant Cancer” (J Med Chem, 2021)
Values belong to the molecule of their own block, whether it stands above or below them. Activity calls are given as the source filed them. No cut-off for these calls is given here.

Experiments:
MCF7 [1] = experiment: Synergistic cytotoxicity against human MCF7/TDP1 cells at 100 nM after 96 hrs in presence of 12-(2-(Dimethylamino)ethyl)-1,2-dihydroxy-[1,3]dioxolo[4',5':4,5]benzo[1,2-c]phenanthridine-13(12H)-one by MTT assay; type: functional
MCF7 [2] = experiment: Synergistic cytotoxicity against human MCF7/TDP1 cells at 100 nM after 96 hrs by MTT assay; type: functional
MCF7 [3] = experiment: Synergistic cytotoxicity against human MCF7 cells at 50 nM after 96 hrs in presence of 12-(2-(Dimethylamino)ethyl)-1,2-dihydroxy-[1,3]dioxolo[4',5':4,5]benzo[1,2-c]phenanthridine-13(12H)-one by MTT assay; type: functional
MCF7 [4] = experiment: Synergistic cytotoxicity against human MCF7 cells at 50 nM after 96 hrs by MTT assay; type: functional
[5] = target: T1, Tyrosyl-DNA phosphodiesterase 1 (Homo sapiens, UniProt Q9NUW8); experiment: Induction of TDP1-DNA complex formation in human MCF7 cells at 10 uM by ICE assay; type: cell-based
T1 sequence (Q9NUW8 whole entry): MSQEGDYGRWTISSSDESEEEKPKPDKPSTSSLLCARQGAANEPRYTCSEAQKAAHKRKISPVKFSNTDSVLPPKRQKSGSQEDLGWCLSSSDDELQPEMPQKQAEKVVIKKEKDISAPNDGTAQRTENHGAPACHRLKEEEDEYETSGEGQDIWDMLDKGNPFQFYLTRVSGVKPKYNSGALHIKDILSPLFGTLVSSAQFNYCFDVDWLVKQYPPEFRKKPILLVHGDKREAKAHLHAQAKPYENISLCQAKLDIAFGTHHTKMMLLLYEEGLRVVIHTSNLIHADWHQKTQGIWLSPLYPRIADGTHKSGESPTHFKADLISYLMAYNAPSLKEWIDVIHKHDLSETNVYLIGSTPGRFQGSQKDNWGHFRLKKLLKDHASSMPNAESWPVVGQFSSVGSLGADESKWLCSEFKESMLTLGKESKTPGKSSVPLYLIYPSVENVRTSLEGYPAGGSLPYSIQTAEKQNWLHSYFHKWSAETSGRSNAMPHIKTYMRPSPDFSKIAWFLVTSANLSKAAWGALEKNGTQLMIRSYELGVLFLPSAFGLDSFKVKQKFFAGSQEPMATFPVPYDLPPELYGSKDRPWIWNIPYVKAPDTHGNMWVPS
Method in brief: (§1)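 Genomic DNA isolated with DNAzol and ethanol precipitation, then 2 µg slot-blotted onto nitrocellulose in 25 mM NaH2PO4 pH 6.5. Probed with rabbit anti-TDP1 (1:1000) overnight at 4 °C, then HRP secondary, with chemiluminescent read-out.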

MCF7 [6] = experiment: Cytotoxicity against human MCF-7/TDP1 cells assessed as cell growth inhibition after 72 hrs by MTT assay; type: functional
Method in brief: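 MCF-7/TDP1 is a TDP1-overexpressing line made by transfecting parental MCF-7, grown in RPMI 1640 or DMEM with 10% FBS at 37 °C, 5% CO2. DMSO-dissolved compounds tested at five doses from 0.01 to 100 µM, read by MTT. GI50 (mean ± SD, at least three repeats) fitted by nonlinear regression against control.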

MCF7 [7] = experiment: Induction of DNA damage in human MCF7/TDP1 cells assessed as increase in gammaH2AX foci measured after 6 hrs by DAPI staining based immunofluorescence assay; type: functional
Method in brief: (§2)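 Fixed in 4% paraformaldehyde, permeabilized with 0.5% Triton X-100, blocked in 5% goat serum. Stained with γH2AX antibody overnight at 4 °C, then Alexa 488 secondary plus DAPI 2 µg/mL. Foci counted by confocal microscopy, at least three independent repeats.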

MCF7 [8] = experiment: Induction of DNA damage in human MCF7/TDP1 cells assessed as increase in gammaH2AX foci at 1 uM measured after 6 hrs by DAPI staining based immunofluorescence assay; type: functional; method in brief: as §2
MCF7 [9] = experiment: Induction of DNA damage in human MCF7/TDP1 cells assessed as decrease in TPT-induced gammaH2AX foci at 2 uM measured after 6 hrs by DAPI staining based immunofluorescence assay; type: functional; design: scale not given: the % may be the effect or the level left; method in brief: as §2
[10] = target: T1, Tyrosyl-DNA phosphodiesterase 1; experiment: Induction of TDP1-DNA complex formation in human […] cells at 10 to 100 uM in presence of TPT by ICE assay; type: cell-based; conditions: dose 10-100 µM; method in brief: as §1
[11] = target: T1, Tyrosyl-DNA phosphodiesterase 1; experiment: Induction of TDP1-DNA complex formation in human MCF7/TDP1 cells at 10 uM by ICE assay; type: cell-based; method in brief: as §1
[12] = target: T1, Tyrosyl-DNA phosphodiesterase 1; experiment: Induction of TDP1-DNA complex formation in human MCF7 cells at 10 to 100 uM in presence of TPT by ICE assay; type: cell-based; conditions: dose 10-100 µM; method in brief: as §1
DU-145 = experiment: Cytotoxicity against human DU145 cells assessed as cell growth inhibition after 72 hrs by MTT assay; type: functional
Method in brief: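 Compounds predissolved in DMSO, tested in a five-dose series from 0.01 to 100 µM for 72 h, then read by MTT. Percent viability inhibition is taken against control, and GI50 is fitted by nonlinear regression.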

MCF7 [13] = experiment: Induction of DNA damage in human MCF7 cells assessed as decrease in TPT-induced gammaH2AX foci at 1 uM measured after 6 hrs by DAPI staining based immunofluorescence assay; type: functional; design: scale not given: the % may be the effect or the level left; method in brief: as §2
MCF7 [14] = experiment: Induction of DNA damage in human MCF7 cells assessed as decrease in TPT-induced gammaH2AX foci at 2 uM measured after 6 hrs by DAPI staining based immunofluorescence assay; type: functional; design: scale not given: the % may be the effect or the level left; method in brief: as §2
MCF7 [15] = experiment: Induction of DNA damage in human MCF7/TDP1 cells assessed as decrease in TPT-induced gammaH2AX foci at 1 uM measured after 6 hrs by DAPI staining based immunofluorescence assay; type: functional; design: scale not given: the % may be the effect or the level left; method in brief: as §2
MCF7 [16] = experiment: Induction of apoptosis in human MCF7 cells assessed as necrotic cells at 1 uM measured after 24 hrs by Annexin V-FITC/propidium iodide staining based flow cytometry (Rvb=0.83%); type: functional
Method in brief: (§3)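 MCF-7 cells (2×10^5 per dish) exposed to compound at 1, 2 or 4 µM for 24 h. Cells resuspended in binding buffer and stained with Annexin V-FITC plus propidium iodide for 15 min at 25 °C in the dark. Viable, early apoptotic, late apoptotic and necrotic fractions quantified by flow cytometry.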

MCF7 [17] = experiment: Induction of apoptosis in human MCF7 cells assessed as late apoptotic cells at 1 uM measured after 24 hrs by Annexin V-FITC/propidium iodide staining based flow cytometry (Rvb=0%); type: functional; method in brief: as §3
MCF7 [18] = experiment: Induction of apoptosis in human MCF7 cells assessed as viable cells at 1 uM measured after 24 hrs by Annexin V-FITC/propidium iodide staining based flow cytometry (Rvb=99.05%); type: functional; conditions: read-out: Activity; method in brief: as §3
MCF7 [19] = experiment: Induction of apoptosis in human MCF7 cells assessed as early apoptotic cells at 1 uM measured after 24 hrs by Annexin V-FITC/propidium iodide staining based flow cytometry (Rvb=0.12%); type: functional; method in brief: as §3
MCF7 [20] = experiment: Induction of apoptosis in human MCF7 cells assessed as necrotic cells at 2 uM measured after 24 hrs by Annexin V-FITC/propidium iodide staining based flow cytometry; type: functional; method in brief: as §3
MCF7 [21] = experiment: Induction of apoptosis in human MCF7 cells assessed as late apoptotic cells at 2 uM measured after 24 hrs by Annexin V-FITC/propidium iodide staining based flow cytometry (Rvb=0%); type: functional; method in brief: as §3
MCF7 [22] = experiment: Induction of apoptosis in human MCF7 cells assessed as viable cells at 2 uM measured after 24 hrs by Annexin V-FITC/propidium iodide staining based flow cytometry (Rvb=99.05%); type: functional; conditions: read-out: Activity; method in brief: as §3
MCF7 [23] = experiment: Induction of apoptosis in human MCF7 cells assessed as early apoptotic cells at 2 uM measured after 24 hrs by Annexin V-FITC/propidium iodide staining based flow cytometry (Rvb=0.12%); type: functional; method in brief: as §3
MCF7 [24] = experiment: Induction of apoptosis in human MCF7 cells assessed as necrotic cells at 4 uM measured after 24 hrs by Annexin V-FITC/propidium iodide staining based flow cytometry (Rvb=0.83%); type: functional; method in brief: as §3
MCF7 [25] = experiment: Induction of apoptosis in human MCF7 cells assessed as late apoptotic cells at 4 uM measured after 24 hrs by Annexin V-FITC/propidium iodide staining based flow cytometry (Rvb=0%); type: functional; method in brief: as §3
MCF7 [26] = experiment: Induction of apoptosis in human MCF7 cells assessed as viable cells at 4 uM measured after 24 hrs by Annexin V-FITC/propidium iodide staining based flow cytometry (Rvb=99.05%); type: functional; conditions: read-out: Activity; method in brief: as §3
MCF7 [27] = experiment: Induction of apoptosis in human MCF7 cells assessed as early apoptotic cells at 4 uM measured after 24 hrs by Annexin V-FITC/propidium iodide staining based flow cytometry(Rvb=0.12%); type: functional; method in brief: as §3
MCF7 [28] = experiment: Synergistic cytotoxicity against human MCF7 cells assessed as combination index measured after 96 hrs in presence of TPT by MTT assay; type: functional
MCF7 [29] = experiment: Synergistic cytotoxicity against human MCF7/TDP1 cells assessed as combination index measured after 96 hrs in presence of TPT by MTT assay; type: functional
[30] = target: T2, DNA topoisomerase 1 (Homo sapiens) (UniProt P11387); experiment: Inhibition of recombinant TOP1 (unknown origin) at 1 uM using 3'-[32P]-labeled 117 bp DNA oligonucleotides as substrate incubated for 20 mins by PAGE analysis relative to CPT
T2 sequence (whole entry): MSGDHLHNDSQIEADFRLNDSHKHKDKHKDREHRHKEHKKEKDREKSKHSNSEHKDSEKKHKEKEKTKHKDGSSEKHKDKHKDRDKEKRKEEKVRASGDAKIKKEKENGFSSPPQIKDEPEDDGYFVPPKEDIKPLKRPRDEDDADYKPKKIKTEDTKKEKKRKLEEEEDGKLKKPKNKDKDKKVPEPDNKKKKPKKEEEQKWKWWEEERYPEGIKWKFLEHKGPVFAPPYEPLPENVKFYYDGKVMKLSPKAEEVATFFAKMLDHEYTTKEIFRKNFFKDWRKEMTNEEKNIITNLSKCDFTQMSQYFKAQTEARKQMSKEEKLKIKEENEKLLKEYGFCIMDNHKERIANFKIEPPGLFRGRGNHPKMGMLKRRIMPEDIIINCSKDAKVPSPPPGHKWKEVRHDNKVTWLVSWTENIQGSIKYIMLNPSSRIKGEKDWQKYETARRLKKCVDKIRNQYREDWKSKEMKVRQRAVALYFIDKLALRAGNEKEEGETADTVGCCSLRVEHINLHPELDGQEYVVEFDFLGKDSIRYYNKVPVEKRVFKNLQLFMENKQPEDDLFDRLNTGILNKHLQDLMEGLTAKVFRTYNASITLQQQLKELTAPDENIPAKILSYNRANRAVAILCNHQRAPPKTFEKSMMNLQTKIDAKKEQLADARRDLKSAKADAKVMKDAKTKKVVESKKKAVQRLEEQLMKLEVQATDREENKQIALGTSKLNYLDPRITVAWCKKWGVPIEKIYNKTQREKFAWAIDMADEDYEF
Method in brief: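 3'-[32P]-labeled 117 bp oligonucleotide (~2 nM) with recombinant TOP1 and compound, 25 °C, 20 min. Buffer: 10 mM Tris-HCl pH 7.5, 50 mM KCl, 5 mM MgCl2, 0.1 mM EDTA, BSA. Stopped with 0.5% SDS and run on 20% denaturing PAGE with phosphorimaging.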

[31] = target: T1, Tyrosyl-DNA phosphodiesterase 1; experiment: Induction of TDP1-DNA complex formation in human MCF7 cells at 100 uM by ICE assay; type: cell-based; method in brief: as §1
MCF7/TDP1 = experiment: Induction of DNA damage in human MCF7/TDP1 cells assessed as decrease in gammaH2AX foci at 2 uM measured after 6 hrs by DAPI staining based immunofluorescence assay; design: scale not given: the % may be the effect or the level left

Activity [5]: inactive
SMILES: CC[C@@]1(O)C(=O)OCc2c1cc1n(c2=O)Cc2cc3c(CN(C)C)c(O)ccc3nc2-1 [TOPOTECAN]
Activity (MCF7 [1]): 86% | Activity (MCF7 [2]): 19% | Activity (MCF7 [3]): 87% | Activity (MCF7 [4]): 23% | GI50 (MCF7 [6]): 2.59 µM | Activity (MCF7 [7]): 34% | Activity (MCF7 [8]): 34%

Activity [10]: Active | Activity [11]: Active | Activity [12]: Active | Activity [5]: inactive | inhibition [30]: 75% | Activity [31]: Active
SMILES: CN(C)CCn1c(=O)c2c(O)c(O)ccc2c2ccc3cc4c(cc3c21)OCO4
Activity (MCF7 [9]): 18% | GI50 (DU-145): 800 nM | GI50 (MCF7 [6]): 3.98 µM | Activity (MCF7 [8]): 22% | Activity (MCF7 [13]): 14% | Activity (MCF7 [14]): 18% | Activity (MCF7 [15]): 14% | Activity (MCF7 [16]): 0.16% | Activity (MCF7 [17]): 0.73% | viability at 1 µM (MCF7 [18]): 70.1% | Activity (MCF7 [19]): 28.99% | Activity (MCF7 [20]): 14.71% | Activity (MCF7 [21]): 24.3% | viability at 2 µM (MCF7 [22]): 39.7% | Activity (MCF7 [23]): 21.31% | Activity (MCF7 [24]): 9.31% | Activity (MCF7 [25]): 48.46% | viability at 4 µM (MCF7 [26]): 15.7% | Activity (MCF7 [27]): 26.53% | CI (MCF7 [28]): <0.3 | CI (MCF7 [29]): <0.3 | Activity (MCF7/TDP1): 28%
